From PMC5829012 (Biochemistry, 2018)
Entries after “also recorded” stand apart in the source; their conditions may differ. Read-outs that look alike come from different tables or passages of the source.

Legend:
[1] = target: T1, Aβ42-fibrinogen interaction (Homo sapiens, UniProt P05067); test: AlphaLISA of the Aβ42-fibrinogen interaction; assay type: binding; conditions: triplicate
How it was run: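 Test compound (0.1–100 μM) incubated 30 min at RT with 10 nM biotinylated Aβ42 and 1 nM fibrinogen in 25 mM Tris-HCl pH 7.4, 150 mM NaCl, 0.05% Tween-20, 0.1% BSA. Anti-fibrinogen antibody, 20 μg/ml streptavidin donor and protein A acceptor beads added for 90 min at RT. Triplicate runs; IC50 from sigmoidal dose-response fit with 95% CI.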

Aβ aggregation = conditions: cited from earlier work
[2] = target: T1, Aβ42-fibrinogen interaction; conditions: positive control; cited from earlier work
AD mouse models = conditions: cited from earlier work
[3] = system: fibrin clot formation from fibrinogen with or without Aβ42 oligomers; test: In vitro clotting; assay type: biochemical, human; conditions: compound 20 μM; fibrinogen 1.5 μM; thrombin; 450 nm
How it was run: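 Purified human fibrinogen (1.5 μM) was preincubated with test compound (20 μM) or 0.4% DMSO vehicle, with or without Aβ42 oligomers (3 μM). Oligomers were made from HFIP-monomerized films: sonicated in DMSO, agitated overnight at 4°C, spun at 20,000 x g, and quantified by BCA. Clotting was started with thrombin (0.5 U/mL) and CaCl₂ (5 mM) in 20 mM HEPES pH 7.4, 137 mM NaCl at RT. A450 turbidity was followed over time, in triplicate.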

Aβ42 aggregation = Aβ42 aggregation (Homo sapiens, UniProt P05067); test: Aβ42 aggregation kinetics by ThT fluorescence; assay type: biochemical; conditions: Aβ42 12.5 μM; compound 48 μM; 37°C, 26 hrs
Sequence of Aβ42 aggregation (P05067 672-713 limits assumed): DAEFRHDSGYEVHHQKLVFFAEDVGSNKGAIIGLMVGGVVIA
How it was run: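 HFIP-monomerized Aβ42 was dissolved in DMSO by sonication, diluted in 20 mM HEPES pH 7.4/140 mM NaCl, spun 10 min at 4°C and kept on ice for ≤30 min. Wells were DMSO-matched; buffer ± compound served as controls. ThT was 33 μM final; plates shaken at 25 rpm, 37°C. Fluorescence (ex 440/em 480 nm) was read hourly. Triplicate.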

Aβ42 = conditions: surface plasmon resonance; cited from earlier work
[4] = system: Aβ42-induced activation of the FXII-mediated contact system; test: Kallikrein activity assay; assay type: biochemical, human; conditions: DXS 0.1 μg/ml
How it was run: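 Aβ42 oligomers (overnight 4°C in HEPES buffer, 1 μM final) ± test compound (40 μM) shaken 30 min at RT in 20 mM HEPES pH 7.4/140 mM NaCl. Human FXII and plasma prekallikrein added (10 nM each), then S-2302 (0.67 mM final). A405 read at RT; rate over 30 min as mU/min. DXS 0.1 µg/ml ± test compound as positive control; triplicate.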

[5] = read-out: AlphaLISA (IC50), known Aβ aggregation inhibitors (Table 1), 10 nM biotinylated Aβ42, 1 nM fibrinogen

T1 sequence (P05067 672-713 limits assumed): as above

Compound: O=C1NC(=O)c2cc(Nc3ccccc3)c(Nc3ccccc3)cc21 [4,5-Dianilino Pthalimide (DAPH), 4,5-Dianilino Pthalimide]
- IC50 [1, 5]: 43.2 µM

Compound: Oc1cccc(Nc2ccc(Nc3cccc(O)c3)nn2)c1 [RS-0406]
- IC50 [1, 5]: > 100 µM
- inhibition of Aβ aggregation and its toxicity (Aβ aggregation): strongly inhibit

Compound: CN(C)CCN(Cc1ccccc1)C(=O)c1cc(-c2ccc(F)cc2)n2nc(C(C)(C)C)cc2n1 [RU-505]
- inhibition of the Aβ42-fibrinogen interaction [2]: known inhibitor of the Aβ42-fibrinogen interaction
- cognitive impairment (AD mouse models): lessened the severity
- cortical inflammation (AD mouse models): reduced
- vascular Aβ deposition (AD mouse models): reduced

Compound: CN(C)c1cccc(Oc2cnc(Nc3cccc(O)c3)nc2)c1 [SEN1269]
- IC50 ([1]; RHS analogs of SEN1269 (Table 2), AlphaLISA): 17.8 µM
- IC50 [1, 5]: 17.8 µM
- turbidity of the normal fibrin clot formed in the absence of Aβ42 [3]: further decreased the turbidity
- Aβ42 aggregation (ThT fluorescence) (Aβ42 aggregation): effectively inhibited Aβ42 aggregation
- binding to Aβ42 (Aβ42): binds to Aβ42; also recorded: shown to bind Aβ42
- inhibition of Aβ aggregation / β-pleated sheet assembly and toxicity (Aβ aggregation): potent Aβ aggregation inhibitor; also recorded: block

Compound: Dextran sulfate
- kallikrein activity (positive control) [4]: high kallikrein activity

Compound: Tanshinone
- IC50 [1, 5]: > 100 µM
- inhibition of Aβ aggregation and its toxicity (Aβ aggregation): strongly inhibit
